# Gli-Sufu antag = Gli-Sufu pathway antagonists, primary screen, luciferase luminescence, Sufu-KO-LIGHT cells, uHTS; Sufu-KO-LIGHT fibroblasts, Gli luciferase reporter luminescence; inhibition, % at 5 µM; hit rate 0.74% among 340,000;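 active = inhibition above about 55%, limit read from the data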;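 also: 0% = DMSO-treated cells and 100% = wells with medium but no cells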
# Jurkat NFkB inh = inhibitors of induced NF-kB luciferase reporter, primary screen, TCR NF-kB activation inhibitor project, cell-based, luminescence, uHTS | hit rate 0.53% among 330,000 | AID 435003, 2010 | inhibition, % at 4 µM | Jurkat, PMA/ionomycin-induced NF-kB luciferase reporter; in the data active = inhibition above about 50%
# Lipid droplet = inhibitors of hepatocyte lipid droplet formation, primary screen, imaging, high-throughput imaging, BODIPY stain; AML12 mouse hepatocytes, oleate lipid droplets; hit rate 0.4% among 240,000; inhibition, % at 6.5 µM;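 active = lipid droplet intensity inhibited by at least 50%, with more than 500 cells counted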
#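 Assay system: AML12 mouse liver cells | Compound: 6.5 µM single-point dosing | Schedule: Overnight exposure | Technique: Fluorescence imaging, 20x objective, two fields per well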
# H9c2 TAG inh = inhibitors of triacylglycerol accumulation, primary screen, cell-based, uHTS, fluorescence, H9c2; H9c2 cells, Nile Red lipid (TAG) fluorescence; cells loaded with 200 µM oleic acid; inhibition, % at 12.5 µM; hit rate 0.66% among 230,000;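 active = pattern-corrected inhibition of lipid staining of at least 50% with the nuclear-stain viability signal not falling by more than 50%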;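 also: 0% = DMSO wells and 100% = triacsin C control wells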
# 697 NFkB inh = inhibitors of PMA/ionomycin-induced NF-kB reporter, 697 cells, primary screen, B-cell NF-kB inhibitor project, cell-based, luminescence, uHTS; 697 B-cell NF-kB luciferase reporter, 16 h; inhibition, % at 4 µM; hit rate 0.33% among 330,000; in the data active = inhibition above about 35%
# iPSC survival up = enhancers of single-cell hiPSC survival, primary screen, ATPlite luminescence; 100% = ROCK inhibitor wells, 0% = DMSO; survival enhancement, % at 20 µM; hit rate 0.044% among 360,000; AID 602274, 2012; in the data active = survival enhancement above about 18%;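 also: cells exposed to compounds for 16 hours before the ATP read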
# 697 NFkB conf = PMA/ionomycin-induced NF-kB reporter inhibitors, 697 retest, confirmation, B-cell NF-kB inhibitor project, cell-based, luminescence, single concentration. shares compounds with 697 NFkB inh. 697 B-cell NF-kB luciferase, 16 h. inhibition, % at 4 µM. hit rate 35% among 2,000. AID 449746, 2010; in the data active = inhibition mostly above about 28%, no sharp cut-off; inactive = mostly below about 22%
# * marks the source's active call; other numbers are inactive results; i = inactive; . = no result shown. A selection: hits, their analogues and other compounds. The true share with any hit is near 1.8%.
SMILES,Gli-Sufu antag,Jurkat NFkB inh,Lipid droplet,H9c2 TAG inh,697 NFkB inh,iPSC survival up,697 NFkB conf
O=C(Nc1ncccc1O)c1ccc2c(c1)OCCO2,-40,-60,.,-31,-290,0,-185
CC(=O)c1c(C)[nH]c(C(=O)N2CCc3ccccc32)c1C,15,6,14,-10,11,0,.
CC1CCN(C(=O)CCCOc2cc(=O)n(C)c3ccccc23)CC1,11,8,-4,0,38*,-1,38*
OCCC1CN(Cc2ccc(Oc3ncccn3)cc2)CCN1Cc1ccc(F)c(F)c1 (stereo not drawn),12,9,-2,0,22,0,.
CCOC(=O)Cn1c(-c2nonc2NC(=O)c2ccccc2F)nc2ccccc21,5,-66,16,-16,i,-4,i
CC(C)(C)C(O)C(Cc1ccccc1Cl)n1cncn1 (stereo not drawn),13,0,4,.,5,0,.
CCCNC(=O)CSCc1nc(-c2ccc(SC)cc2)oc1C,24,-11,-9,10,48*,2,42*
Cc1sc(NC(=O)Cc2ccc3c(c2)OCO3)nc1-c1ccc2c(c1)CCN2C(=O)c1ccc(F)cc1,18,33,34,.,-21,1,.
COc1cc2c(cc1NC(=O)CCC(=O)O)oc1ccccc12,3,-8,0,.,-18,0,.
CN1CCN(NC(=O)c2ccc(F)cc2)CC1,24,3,.,-1,-7,0,.
O=C(Cc1ccccc1)Nc1ccccc1C(=O)N1CCCCCC1,-15,5,1,.,11,-1,.
O=C(Nc1ncc([N+](=O)[O-])s1)c1cccc([N+](=O)[O-])c1,-24,-72,-5,.,-450,0,-444
c1ccc(CNc2ccc3ccccc3n2)nc1,-90,-130,.,.,-265,-2,-194
CC(NC(=O)CNC(=O)C1CCCCC1)c1ccc(S(N)(=O)=O)cc1 (stereo not drawn),-11,1,10,.,7,1,.
Cc1ccc(C)c(NC(=O)c2cc[n+](C)cc2)c1,22,0,9,.,2,0,.
COc1ccc(-c2oc3ccccc3c2C#CC(C)(C)O)cc1,-8,-6,.,14,2,-2,.
COc1cc(/C=N/NC(=O)c2ccc(-n3cccc3)cc2)ccc1O,-3,26,-14,12,43*,-1,-24
CC(=O)c1c(C)cc(C)c(CSc2ccccn2)c1C,-4,-3,-2,-6,-36,0,.
COC(=O)CNc1nc(Cl)nc(Nc2ccc(C)cc2)n1,1,7,8,9,4,2,.
NC(=O)C1CCN(C2=C(NS(=O)(=O)c3ccc(Br)cc3)C(=O)c3ccccc3C2=O)CC1,12,-2,-10,.,0,0,.
COc1ccccc1CN1C(=O)C(Cc2ccccc2)ON=C1c1ncccc1C (stereo not drawn),.,.,.,-1,.,0,.
COc1cc(Br)c(C(=O)c2nccc3cc(OC)c(OC)cc23)cc1OC,2,15,-6,-15,39*,0,30*
COc1ccc(S(=O)(=O)Nc2cc3c(C(C)=O)c(C)oc3c3ccccc23)cc1,35,48,-63,30,41*,5,32*
COc1ccc(Cn2c(C3CC3)nc3ccc(NC(C)=O)cc3c2=O)cc1,-91,-131,.,1,-254,-1,-199
Cc1cc(C(=O)CCl)c(C)n1-c1cccc([N+](=O)[O-])c1,6,4,22,17,40*,-2,9
Clc1ccc(-c2nc3nc4ccccc4nc3n2Cc2ccco2)cc1,-3,-103,-4,-14,-418,-3,-368

# Source: PubChem (Sanford-Burnham Center for Chemical Genomics)
